Screens as filed in PubChem.
Ba/F3 V617F tox: lowers viability of Ba/F3 cells expressing EpoR and JAK2V617F; 220,000 tested, 1.1% active; ATP luminescence; inhibition, % at 5.6 µM;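 active = inhibition above the campaign mean plus 3 SD over all tested compounds, cut at about 24% in these data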;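 note: cytokine-independent growth of Ba/F3 cells driven by EpoR plus mutant JAK2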
APP 5UTR inh: APP translation inhibition; AID 1285; 190,000 tested, 0.82% active; inhibition, % at 2 µM; SH-SY5Y APP 5'UTR-luciferase reporter, luminescence;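 active = inhibition above a set limit, derived from the sample mean plus 3 SD, cut at about 45% in these data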
BaF3 tox: counter-screen for JAK2V617F inhibitors: parental Ba/F3 viability inhibitors | inhibition, % at 5.6 µM | CellTiter-Glo ATP luminescence | 220,000 tested, 1.1% active | AID 1486;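 active = inhibition above a per-campaign cutoff, the mean inhibition of all tested compounds plus 3 SD, cut at about 27% in these data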
MT stabilize HCS: stabilizes microtubules in HeLa cells; HeLa tubulin immunostaining HCS, 24 h; share of cells brighter than vehicle mean+2SD; % tubulin-high responders, % at 10 µM; 200,000 tested, 0.83% active; AID 2205;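 active = plate Z-score above 3 for both tubulin-high and condensed-nucleus cell shares, with cell loss under 80%, at 10 µM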;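 note: anti alpha tubulin signal scored within the nucleus-defined area of each cell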
bCat nuc transl: modulators of beta-catenin nuclear translocation | nuclear translocation activity, % at 5 µM | HeLa beta-catenin nuclear translocation, immunofluorescence imaging | 190,000 tested, 0.3% active | AID 1665;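 active = nuclear translocation activity above 50% at 5 µM, with a well cell count of 50 or more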;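 note: per-cell ratio of nuclear to cytoplasmic median beta-catenin stain intensity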
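Technique: fluorescence imaging of beta-catenin antibody stain plus DAPI / Material: human HeLa cell line / Incubation: compound treatment 24 h, 37°C, 5% CO2 / Read-out basis: % activation of per-cell nuclear versus cytoplasmic median beta-catenin signal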
IEC-6 tox: counter-screen for KLF5 inhibitors: cytotoxicity in IEC-6 cells; IEC-6 cytotoxicity, luminescence viability; inhibition, % at 5 µM; 290,000 tested, 0.78% active; AID 1825
BaF3 parental 2: reduces parental Ba/F3 viability, JAK2V617F counter-screen | 580 tested, 31% active | inhibition, % at 5.6 µM | shares compounds with Ba/F3 V617F tox | CellTiter-Glo luminescence; cells kept alive by added IL-3;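 active = cell growth inhibition above the hit limit set in the earlier mutant JAK2 cell screen, cut at about 27% in these data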
JAK2V617F conf: Ba/F3 EpoR-JAK2V617F viability loss, confirmation; CellTiter-Glo luminescence; inhibition, % at 5.6 µM; 580 tested, 66% active; shares compounds with Ba/F3 V617F tox;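 active = mean inhibition above the hit cutoff derived in the earlier primary screen, cut at about 25% in these data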;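 note: higher means lower luminescence from reduced cell ATP and viability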
IEC-6 cytotox cf: IEC-6 cytotoxicity, confirmation assay. shares compounds with IEC-6 tox. IEC-6 rat intestinal epithelial viability, luminescence. inhibition, % at 5 µM. 1,900 tested, 63% active. AID 1907
Each line names hits and unclear results; the compound was inactive in the other large screens (follow-up assays come after a bar, where shown); ! = a repeat was not active. Shown are actives, neighbours in structure and some others; about 2.2% of the full set was active somewhere. Cut-off read from the data, not from the text of the source, unless noted: active = inhibition above about 22%; inactive = the rest.

Cn1cccc1/C=C1\C(=O)NC(=O)N(Cc2ccccc2)C1=O	bCat nuc transl 74 (no result: APP 5UTR inh, MT stabilize HCS)
C[C@H]1C[C@@H](C)C(=O)[C@@H]([C@H](O)CC2CC(=O)NC(=O)C2)C1	Ba/F3 V617F tox 98, APP 5UTR inh 45, BaF3 tox 100, IEC-6 tox 98
COc1ccccc1-n1c(O)c(C=NCCN2CCNCC2)c(=O)[nH]c1=O	none
Cc1cccnc1-n1c(-c2ccccc2)nc2ccccc2c1=O	none
CN(C(=O)CNC(=O)OCc1ccccc1)c1ccc(Br)cc1C(=O)c1ccccc1Cl	APP 5UTR inh 80, bCat nuc transl 67
CCOc1cccc(=NC2CCCCC2)c2c(C)n(C)c(C)c12	Ba/F3 V617F tox 73, BaF3 tox 65 (no result: APP 5UTR inh, MT stabilize HCS)
Cn1nccc1C(=O)N1CCC2(CC1)OCCO2	none (no result: Ba/F3 V617F tox, APP 5UTR inh, BaF3 tox, MT stabilize HCS, bCat nuc transl)
CCN(CC)C1=NC(=[N+](CC)CC)c2ccccc21	Ba/F3 V617F tox 80, BaF3 tox 66
c1ccc2c(CNC3CCCCCC3)c[nH]c2c1	Ba/F3 V617F tox 27 (no result: bCat nuc transl) | BaF3 parental 2 inactive | JAK2V617F conf 38
C[n+]1c(-c2ccccc2)cc(-c2ccc(Cl)cc2)cc1-c1ccccc1	Ba/F3 V617F tox 46, BaF3 tox 30
CCN(CC)C(=O)c1ccc(NC(=O)Nc2ccccc2F)cc1	Ba/F3 V617F tox 43, BaF3 tox 43, IEC-6 tox 28
CCOc1ccccc1N=C1SCCCN1C	none
CN(C)C(=O)Oc1ccc(OCc2nc3ccccc3[nH]2)cc1	Ba/F3 V617F tox 24 | BaF3 parental 2 31 | JAK2V617F conf 34
c1ccc2c(CN3CCCCCC3)c[nH]c2c1	Ba/F3 V617F tox 62 | BaF3 parental 2 inactive | JAK2V617F conf 76
O=C(Nc1ccc(Cl)cc1C(=O)c1ccccc1)c1ccc(Br)o1	none
Cc1ccc(Cl)cc1-n1c(O)c(C=NCCCN2CCOCC2)c(=O)[nH]c1=O	none
O=C1CN(C(=O)CN2CCCCC2)C(c2ccccc2)c2cc(Br)ccc2N1 (centres undefined)	none (no result: bCat nuc transl)
CC(=NCc1ccc(F)cc1)c1c(O)n(C)c(=O)n(C)c1=O	Ba/F3 V617F tox 35, BaF3 tox 31
COc1ccc(O)c2c(=O)c3c(OC)cc4c(c3oc12)C1C=COC1O4 (centres undefined)	IEC-6 tox 30 (no result: APP 5UTR inh, MT stabilize HCS)
O=c1[nH]c(=O)n(-c2ccc(F)cc2)c(O)c1C=Nc1ccccc1N1CCCC1	BaF3 tox 38 (no result: bCat nuc transl)
CN(C)C(=S)SSC(=S)N(C)C	Ba/F3 V617F tox 39, APP 5UTR inh 95, IEC-6 tox 102 | BaF3 parental 2 inactive | JAK2V617F conf 99
O=c1c2ccccc2nc(/C=C/c2ccc([N+](=O)[O-])o2)n1-c1ccc(O)cc1	APP 5UTR inh 80
CCN1C[C@]2(CO)CC[C@H](OC)[C@@]34C2[C@H](OC)[C@@](O)(C13)[C@@]1(O)C[C@H](OC)[C@H]2C[C@@H]4[C@@H]1[C@H]2OC	none (no result: Ba/F3 V617F tox, APP 5UTR inh, BaF3 tox, MT stabilize HCS, bCat nuc transl)
CCN1CCN(C(=O)Cc2c(C)n(C(=O)c3ccc(Cl)cc3)c3ccc(OC)cc23)CC1	none
COc1ccc(C2C(C#N)=C(N)Oc3c2c(=O)oc2ccccc32)cc1Cn1cc([N+](=O)[O-])cn1 (centres undefined)	none
CCOc1ccc(N2C(=O)/C(=C/c3ccco3)C(=O)NC2=S)cc1	none (no result: Ba/F3 V617F tox, APP 5UTR inh, BaF3 tox, MT stabilize HCS, bCat nuc transl)
CCN1CCC(N(C)C2CCCCC2)CC1	none (no result: Ba/F3 V617F tox, APP 5UTR inh, BaF3 tox, MT stabilize HCS, bCat nuc transl)
c1cc(C2N3CCCN2CC3)ccn1 (centres undefined)	none (no result: APP 5UTR inh, MT stabilize HCS)
CCOc1ccc(N2C(=O)/C(=C\c3cccs3)C(=O)NC2=S)cc1	Ba/F3 V617F tox 63 | BaF3 parental 2 inactive | JAK2V617F conf inactive
Cn1cccc1/C=C1/C(=O)NC(=O)N(Cc2ccccc2)C1=O	bCat nuc transl 64
O=C(Cc1ccccc1)OCCNC(=O)c1cccnc1	none
O=c1c2ccccc2nc(CSc2ncnc3nc[nH]c23)n1-c1ccccc1Cl	none
Cn1cccc1/C=C1/C(=O)NC(=O)N(Cc2ccc(F)cc2)C1=O	none (no result: APP 5UTR inh, MT stabilize HCS)
CNCCc1c[nH]c2ccccc12	none
Cn1nc(-c2ccc(OCC(=O)N3CCN(Cc4ccccc4)CC3)cc2)c2ccccc2c1=O	BaF3 tox 39!
CCOc1ccc(-n2c(-c3ccoc3)nc3ccccc3c2=O)cc1	none (no result: bCat nuc transl)
CCN(CC)C(=O)c1ccc(NC(=O)CCCSc2ccccc2)cc1	none
Cc1ccc(-c2nc3ccccc3c(=O)n2-c2ncccc2C)cc1	BaF3 tox 95
C[N+]1(C)CCN(c2ccccc2)CC1	none
O=c1c2ccccc2nc(CSc2ncnc3nc[nH]c23)n1-c1ccccc1	BaF3 tox 32 (no result: bCat nuc transl)
N#CC(C#N)=C(N)c1cccnc1	Ba/F3 V617F tox 34 | BaF3 parental 2 inactive | JAK2V617F conf inactive
Cc1cccc(-n2c(/C=C/c3ccc([N+](=O)[O-])o3)nc3ccccc3c2=O)c1	none (no result: APP 5UTR inh)
COC1=CC(=O)OC(/C=C/c2ccccc2)C1 (centres undefined)	none (no result: bCat nuc transl)
CN1CCN(Cc2nc3ccccc3n2C)CC1	none
COc1ccc(/C=C2\C(=N\O)C3CCN2CC3)cc1	none
CC/C(=C\C=C\[C@@H]1C=C[C@@H]2CCC[C@H]2[C@@H]1C(=O)c1ccc[nH]1)[C@@H]1O[C@@H]([C@@H](C)C(=O)O)CC[C@@H]1C	Ba/F3 V617F tox 55, BaF3 tox 31, IEC-6 tox 39 | IEC-6 cytotox cf 33
Cn1c(NN=O)nc2ccccc21	APP 5UTR inh 75
Cn1cccc1/C=C1/C(=O)NC(=S)N(Cc2ccc(F)cc2)C1=O	bCat nuc transl 54 (no result: APP 5UTR inh, MT stabilize HCS)
COc1cccc(NP(=O)(Oc2ccccc2)Oc2ccccc2)c1	MT stabilize HCS 18
CCOC(=O)C1=CC(=C2C(=O)N(CC)C(=S)N(CC)C2=O)c2ccccc2O1	none
CCOc1ccc(-c2c(C)n(-c3ccc(OCC)cc3)c3[n+]2CCCCC3)cc1	Ba/F3 V617F tox 99, BaF3 tox 89, IEC-6 tox 45 (no result: APP 5UTR inh, MT stabilize HCS)
CC(C)N1CC=C(c2c[nH]c3ccccc23)CC1	Ba/F3 V617F tox 87, BaF3 tox 65
Cc1ccccc1-n1c(O)c(/C=C2/C(c3ccccc3)=Nc3ccccc32)c(=O)[nH]c1=O	Ba/F3 V617F tox 78, APP 5UTR inh 62, BaF3 tox 69, IEC-6 tox 78
CC(C)CCCn1c(O)c(/C=C2/C=CC=N2)c(=O)[nH]c1=O	MT stabilize HCS 31
Cc1ccc(-n2c(O)c(C=Nc3ccccc3N)c(=O)[nH]c2=O)cc1C	none
COc1cccc(NP(=O)(Oc2ccccc2Cl)Oc2ccccc2Cl)c1	none
CCCCn1c(O)c(C(CC)=NCCN2CCCCC2)c(=O)[nH]c1=O	none
